Results: ChEMBL document CHEMBL3399923, “Design and synthesis of new bioisosteres of spirooxindoles (MI-63/219) as anti-breast cancer agents” (Bioorg Med Chem, 2015)
Calls of active or inactive are those of the source. The calls are words filed in the database; no cut-off is given here.

Experiments:
[1] = tested on: MCF7; assay: Cytotoxicity against human MCF7 cells after 48 hrs by MTT assay; type: functional, cell-based; conditions: MCF7, 48 h
Outline: (§1)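 MTT viability screen for cytotoxicity across the breast cancer and normal kidney epithelial lines; IC50 reported in µM.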

[2] = tested on: Vero; assay: Cytotoxicity against African green monkey Vero cells after 48 hrs by MTT assay; type: cell-based; conditions: Chlorocebus sabaeus; outline: as §1
[3] = tested on: HEK293; assay: Cytotoxicity against human HEK293 cells after 48 hrs by MTT assay; type: cell-based; conditions: HEK293, 48 h; outline: as §1
[4] = tested on: MDA-MB-231; assay: Cytotoxicity against human MDA-MB-231 cells after 48 hrs by MTT assay; type: functional, cell-based; conditions: MDA-MB-231, 48 h; outline: as §1
[5] = species on record: Homo sapiens; assay: Increase in p21 protein expression in human primary breast adenocarcinoma cells assessed as reduction in Rb phosphorylation at 2.5 to 7.5 uM by immunoblotting analysis; type: functional
Outline: (§2)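 Western blot of cell-cycle regulatory proteins (p21, cyclin D1, phospho-Rb) in MCF-7 or primary breast cancer cells. Densitometric quantitation is given as fold change versus control; mean with SEM, n = 3.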

[6] = tested on: Mus musculus; assay: Toxicity in nude mouse xenografted with human MCF7 cells assessed as change in spleen at 20 mg/kg, po administered for 14 days by histomorphology relative to vehicle-treated control; type: organism-based; set-up: dose 20 mg/kg, route oral; conditions: in vivo, 336 h
Outline: (§3)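 MCF-7 xenograft tumors were induced in athymic nude mice and dosed at 20 mg/kg body weight/day for 14 days, alongside a vehicle-treated group. Tumor volume, average tumor size and body weight were tracked. Liver, lungs, spleen, uterus and kidney were examined histomorphologically against vehicle.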

[7] = species on record: Homo sapiens; assay: Increase in MDM2 protein expression in human primary breast adenocarcinoma cells; type: functional
[8] = tested on: MCF7; assay: Cell cycle arrest at G1/S phase in human MCF7 cells assessed as reduction in cyclin A1 mRNA expression at 2.5 to 7.5 uM after 48 hrs by RT-PCR analysis; type: functional, cell-based
Outline: (§4)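 Real-time quantitative PCR of p21, cyclin D1, A1, B1 and E1 mRNA in treated MCF-7 cells. Mean with SEM, n = 3, compared with control.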

[9] = tested on: MCF7; assay: Increase in p21 protein expression in human MCF7 cells assessed as reduction in Rb phosphorylation at 2.5 to 7.5 uM by immunoblotting analysis; type: functional, cell-based; outline: as §2
[10] = tested on: Mus musculus; assay: Antitumor activity against human MCF7 cells xenografted in nude mouse assessed as reduction in phosphorylated Rb level at 20 mg/kg, po administered for 14 days by Western blotting analysis; type: functional, organism-based; set-up: dose 20 mg/kg
[11] = tested on: MCF7; assay: Increase in MDM2 protein expression in human MCF7 cells; type: functional, cell-based
[12] = tested on: Mus musculus; assay: Antitumor activity against human MCF7 cells xenografted in nude mouse assessed as reduction in cyclin D1 protein expression at 20 mg/kg, po administered for 14 days by Western blotting analysis; type: functional, organism-based; set-up: dose 20 mg/kg
[13] = tested on: MCF7; assay: Cell cycle arrest at G1/S phase in human MCF7 cells assessed as reduction in cyclin D1 mRNA expression at 2.5 to 7.5 uM after 48 hrs by RT-PCR analysis; type: functional, cell-based; outline: as §4
[14] = tested on: MCF7; assay: Antitumor activity against human MCF7 cells xenografted in nude mouse assessed as reduction in tumor volume at 20 mg/kg, po administered for 14 days relative to vehicle-treated control; type: functional; set-up: scale not given: the % may be the effect or the level left; outline: as §3
[15] = tested on: Mus musculus; assay: Toxicity in nude mouse xenografted with human MCF7 cells assessed as change in body weight at 20 mg/kg, po administered for 14 days relative to vehicle-treated control; type: organism-based; set-up: dose 20 mg/kg, route oral; conditions: in vivo, 336 h; outline: as §3
[16] = Increase in p21 protein expression in human primary breast adenocarcinoma cells at 7.5 uM by immunoblotting analysis relative to control; type: functional; outline: as §2
[17] = species on record: Homo sapiens; assay: Increase in p53 protein expression in human primary breast adenocarcinoma cells; type: functional
[18] = tested on: MCF7; assay: Cell cycle arrest at G1/S phase in human MCF7 cells assessed as reduction in cyclin E1 mRNA expression at 2.5 to 7.5 uM after 48 hrs by RT-PCR analysis; type: functional, cell-based; outline: as §4
[19] = tested on: MCF7; assay: Increase in p21 protein expression in human MCF7 cells at 7.5 uM by immunoblotting analysis relative to control; type: functional; outline: as §2
[20] = tested on: Mus musculus; assay: Toxicity in nude mouse xenografted with human MCF7 cells assessed as change in lungs at 20 mg/kg, po administered for 14 days by histomorphology relative to vehicle-treated control; type: organism-based; set-up: dose 20 mg/kg, route oral; conditions: in vivo, 336 h; outline: as §3
[21] = species on record: Homo sapiens; assay: Increase in p21 protein expression in human primary breast adenocarcinoma cells assessed as reduction in cyclin D1 expression at 2.5 to 7.5 uM by immunoblotting analysis; type: functional; outline: as §2
[22] = tested on: MCF7; assay: Increase in p53 mRNA expression in human MCF7 cells at 2.5 to 7.5 uM by RT-PCR analysis; type: functional, cell-based
Outline: (§5)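 p53 and MDM2 mRNA were measured by real-time quantitative PCR in vehicle- versus compound-treated MCF-7 or primary breast cancer cells. Data are the mean of three separate experiments with SEM, compared with control.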

[23] = tested on: MCF7; assay: Increase in MDM2 mRNA expression in human MCF7 cells at 2.5 to 7.5 uM by RT-PCR analysis; type: functional, cell-based; outline: as §5
[24] = tested on: MCF7; assay: Cell cycle arrest at G2/M phase in human MCF7 cells assessed as reduction in cyclin B1 mRNA expression at 2.5 to 7.5 uM after 48 hrs by RT-PCR analysis; type: functional, cell-based; outline: as §4
[25] = tested on: Mus musculus; assay: Toxicity in nude mouse xenografted with human MCF7 cells assessed as change in uterus at 20 mg/kg, po administered for 14 days by histomorphology relative to vehicle-treated control; type: organism-based; set-up: dose 20 mg/kg, route oral; conditions: in vivo, 336 h; outline: as §3
[26] = species on record: Homo sapiens; assay: Increase in MDM2 mRNA expression in human primary breast adenocarcinoma cells at 2.5 to 7.5 uM by RT-PCR analysis; type: functional; outline: as §5
[27] = tested on: Mus musculus; assay: Toxicity in nude mouse xenografted with human MCF7 cells assessed as change in liver at 20 mg/kg, po administered for 14 days by histomorphology relative to vehicle-treated control; type: organism-based; set-up: dose 20 mg/kg, route oral; conditions: in vivo, 336 h; outline: as §3
[28] = Cell cycle arrest in human primary breast adenocarcinoma cells assessed as accumulation at G1 phase at 7.5 uM after 48 hrs by propidium iodide staining-based flow cytometry (reference value: 60%); type: functional
Outline: (§6)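 Cells were exposed to 7.5µM, then stained with propidium iodide and analysed by flow cytometry for the percentage of cells in each cell-cycle phase. Mean with SEM is from three independent experiments, compared with control.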

[29] = tested on: MCF7; assay: Increase in p53 […] in human MCF7 cells assessed as increase in p21 promoter activity after 18 hrs by luciferase reporter gene assay; type: functional, cell-based
[30] = species on record: Homo sapiens; assay: Increase in p53 mRNA expression in human primary breast adenocarcinoma cells at 2.5 to 7.5 uM by RT-PCR analysis; type: functional; outline: as §5
[31] = tested on: MCF7; assay: Increase in p21 protein expression in human MCF7 cells assessed as reduction in cyclin D1 expression at 2.5 to 7.5 uM by immunoblotting analysis; type: functional, cell-based; outline: as §2
[32] = tested on: Mus musculus; assay: Antitumor activity against human MCF7 cells xenografted in nude mouse assessed as increase in p21 protein expression at 20 mg/kg, po administered for 14 days by Western blotting analysis; type: functional, organism-based; set-up: dose 20 mg/kg
[33] = tested on: Mus musculus; assay: Toxicity in nude mouse xenografted with human MCF7 cells assessed as change in kidney at 20 mg/kg, po administered for 14 days by histomorphology relative to vehicle-treated control; type: organism-based; set-up: dose 20 mg/kg, route oral; conditions: in vivo, 336 h; outline: as §3
[34] = tested on: MCF7; assay: Increase in p21 mRNA expression in human MCF7 cells at 5 to 7.5 uM by RT-PCR analysis; type: functional, cell-based; outline: as §4
[35] = tested on: MCF7; assay: Increase in p53 protein expression in human MCF7 cells; type: functional, cell-based
[36] = tested on: MCF7; assay: Cell cycle arrest in human MCF7 cells assessed as accumulation at G1 phase at 7.5 uM after 48 hrs by propidium iodide staining-based flow cytometry (reference value: 60%); type: functional; outline: as §6
[37] = tested on: MCF7; assay: Antitumor activity against human MCF7 cells xenografted in nude mouse assessed as reduction in tumor size at 20 mg/kg, po administered for 14 days relative to vehicle-treated control; type: functional; set-up: scale not given: the % may be the effect or the level left; outline: as §3

With `O=C(c1ccc(OCCN2CCCCC2)cc1)C1[C@H](c2ccccc2)[C@@H](c2ccccc2)NC12C(=O)Nc1ccc([N+](=O)[O-])cc12` (stereo partly drawn) as the compound, how does the IC50 [1] read?
Its IC50 is 15.2 µM.

What about the IC50 [2] of the same compound?
The IC50 was 22.4 µM.

What about the IC50 [3] of the same compound?
Its IC50 is 18.8 µM.

What about the IC50 [4] of the same compound?
The IC50 was 13.5 µM.

Which IC50 [1] does the source give for `CN(C)CCCOc1ccc(C(=O)C2[C@H](c3ccccc3)[C@@H](c3ccccc3)NC23C(=O)Nc2ccccc23)cc1` (stereo partly drawn) here?
The IC50 was 9.6 µM.

And the IC50 [2]?
Its IC50 is greater than 50 µM.

And the IC50 [3]?
The IC50 was greater than 50 µM.

What about the IC50 [4] of the same compound?
Its IC50 is 9.2 µM.

For `O=C(c1ccc(OCCN2CCOCC2)cc1)C1[C@H](c2ccccc2)[C@@H](c2ccccc2)NC12C(=O)Nc1ccc(Cl)cc12` (stereo partly drawn), which IC50 [1] is on record?
Its IC50 is 18 µM.

What about the IC50 [2] of the same compound?
The IC50 was 30.8 µM.

And the IC50 [3]?
Its IC50 is 25.4 µM.

What about the IC50 [4] of the same compound?
Its IC50 is 19.2 µM.

Which results are given for `COc1ccc(C2=N[C@@H](c3ccc(Cl)cc3)[C@@H](c3ccc(Cl)cc3)N2C(=O)N2CCNC(=O)C2)c(OC(C)C)c1` [NUTLIN-3]?
IC50 [1]: 11.6 µM; IC50 [2]: > 50 µM; IC50 [3]: > 50 µM; IC50 [4]: 23.5 µM

For `COc1ccc([C@H]2C(C(=O)c3ccccc3)C3(N[C@@H]2c2ccccc2)C(=O)Nc2ccccc23)cc1` (stereo partly drawn), which IC50 [1] is on record?
Its IC50 is 20.6 µM.

And the IC50 [2]?
The IC50 was 43.5 µM.

And the IC50 [3]?
The IC50 was greater than 50 µM.

What about the IC50 [4] of the same compound?
Its IC50 is 30.5 µM.

Which results are given for `CCN(CC)CCOc1ccc(C(=O)C2[C@H](c3ccccc3)[C@@H](c3ccccc3)NC23C(=O)Nc2ccccc23)cc1` (stereo partly drawn)?
IC50 [1]: 13.4 µM; IC50 [2]: 20.6 µM; IC50 [3]: 23.2 µM; IC50 [4]: 14.5 µM

What does the source list for `O=C(c1ccc([N+](=O)[O-])cc1)C1[C@H](c2ccccc2)[C@@H](c2ccccc2)NC12C(=O)Nc1ccccc12` (stereo partly drawn)?
IC50 [1]: 15.5 µM; IC50 [2]: > 50 µM; IC50 [3]: 21.4 µM; IC50 [4]: 29.5 µM

What does the source list for `O=C(c1ccc(OCCN2CCCCC2)cc1)C1[C@H](c2ccccc2)[C@@H](c2ccccc2)NC12C(=O)Nc1ccc(Cl)cc12` (stereo partly drawn)?
Activity [5]: Active; Activity [6]: Non-toxic; Activity [7]: Active; Activity [8]: Active; Activity [9]: Active; Activity [10]: Active; Activity [11]: Active; Activity [12]: Active; Activity [13]: Active; IC50 [1]: 6.5 µM; Activity [14]: 66%; Activity [15]: Non-toxic; Ratio [16]: 2.5; Activity [17]: Active; Activity [18]: Active; Ratio [19]: 2.5; Activity [20]: Non-toxic; Activity [21]: Active; Activity [22]: Active; Activity [23]: Active; Activity [24]: inactive; Activity [25]: Non-toxic; Activity [26]: Active; Activity [27]: Non-toxic; IC50 [2]: > 50 µM; Activity [28]: 90%; IC50 [3]: > 50 µM; Activity [29]: Dose-dependent effect; Activity [30]: Active; Activity [31]: Active; Activity [32]: Active; Activity [33]: Non-toxic; Activity [34]: Active; Activity [35]: Active; Activity [36]: 90%; IC50 [4]: 3.7 µM; Activity [37]: 66%

For `CC/C(=C(\c1ccc(O)cc1)c1ccc(OCCN(C)C)cc1)c1ccccc1`, which IC50 [1] is on record?
The IC50 was 13.6 µM.

And the IC50 [2]?
The IC50 was greater than 50 µM.

And the IC50 [3]?
The IC50 was greater than 50 µM.
